Test results from ChEMBL document CHEMBL2176912, “Diphenyl purine derivatives as peripherally selective cannabinoid receptor 1 antagonists” (J Med Chem, 2012).

Legend:
Cannabinoid receptor 2 = Cannabinoid receptor 2 (Homo sapiens, UniProt P34972); test: Displacement of [3H]CP55940 from human CB2 receptor expressed in CHO-K1 cells; assay type: cell-based
Cannabinoid receptor 1 [1] = biological target: T1, Cannabinoid receptor 1 (Homo sapiens, UniProt P21554); test: Displacement of [3H]CP55940 from human CB1 receptor expressed in CHO-K1 cells; assay type: cell-based
Cannabinoid receptor 1 [2] = biological target: T1, Cannabinoid receptor 1; test: Antagonist activity at human CB1 receptor transfected in CHO-K1 cells co-expressing Galphaq16 assessed as intracellular calcium mobilization using Calcein-4 AM by fluorescence assay; assay type: functional, cell-based
Method in brief: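 CHO-K1 cells engineered to coexpress human CB1 and Gαq16. Calcium flux read with fluorescent dye Calcein-4 AM on a plate reader. Antagonism measured as rightward shift of the CP55940 concentration–response curve. Ke = [ligand]/(DR−1), where DR is the ratio of CP55940 EC50 with and without test agent. Values are averages of 3–6 measurements.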

CHO-K1 = test: Selectivity ratio of Ki for human CB2 receptor expressed in CHO-K1 cells to Ki for human CB1 receptor expressed in CHO-K1 cells
MDCK = test: Permeability from apical to basolateral side in dog MDCK cells expressing MDR-1 gene; assay type: ADME, cell-based, Canis lupus familiaris
Method in brief: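 MDCK-mdr1 cells grown on Transwell-type filters for 4 days to confluence in DMEM/F12 with 10% FBS and antibiotics. Compound applied apically at 10 μM in HBSS with 25 mM D-glucose, HEPES-buffered to pH 7.4. Incubated 1 h at 37 °C; apical and basal samples quantified by LC-MS/MS (MRM). Averages of 2–3 measurements.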

Nucleic Acid [3] = test: Ratio of drug uptake in brain to plasma of Sprague-Dawley rat brain at 10 mg/kg, po after 480 mins; assay type: ADME, organism-based; parameters: dose 10 mg/kg, route oral; settings: 8 h
Method in brief: (§1)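 Male Sprague–Dawley rats, 8 weeks old, dosed orally at 10 mg/kg in food-grade corn oil; 3–4 animals per time point. Plasma and unperfused brain collected post dose. Brain homogenized in 50:50 ethanol/water; plasma and homogenate extracted with acetonitrile and centrifuged. Analysed by LC-MS/MS against standards prepared in blank matrix. Ratio taken from brain and plasma concentrations.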

Nucleic Acid [4] = test: Ratio of drug uptake in brain to plasma of Sprague-Dawley rat brain at 10 mg/kg, po after 240 mins; assay type: ADME, organism-based; parameters: dose 10 mg/kg, route oral; settings: 4 h; method in brief: as §1
Nucleic Acid [5] = test: Ratio of drug uptake in brain to plasma of Sprague-Dawley rat brain at 10 mg/kg, po after 120 mins; assay type: ADME, organism-based; parameters: dose 10 mg/kg, route oral; settings: 2 h; method in brief: as §1
Nucleic Acid [6] = test: Ratio of drug uptake in brain to plasma of Sprague-Dawley rat brain at 10 mg/kg, po after 60 mins; assay type: ADME, organism-based; parameters: dose 10 mg/kg, route oral; settings: 1 h; method in brief: as §1
Nucleic Acid [7] = test: Ratio of drug uptake in brain to plasma of Sprague-Dawley rat brain at 10 mg/kg, po after 30 mins; assay type: ADME, organism-based; parameters: dose 10 mg/kg, route oral; settings: 0.5 h; method in brief: as §1
[8] = Drug uptake in Sprague-Dawley rat brain at 10 mg/kg, po after 480 mins; assay type: ADME, organism-based; parameters: dose 10 mg/kg, route oral; settings: read-out: Drug uptake
Method in brief: (§2)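 Male Sprague–Dawley rats, 8 weeks old, given 10 mg/kg orally in food-grade corn oil. Three to four animals per time point. Plasma and unperfused brain collected at 0.5–8 h. Brain homogenized in 50:50 ethanol/water. Samples protein-precipitated with acetonitrile and analysed by LC-MS/MS on a C18 column against standards in blank matrix.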

[9] = Drug uptake in Sprague-Dawley rat brain at 10 mg/kg, po after 240 mins; assay type: ADME, organism-based; parameters: dose 10 mg/kg, route oral; settings: read-out: Drug uptake; method in brief: as §2
[10] = Drug uptake in Sprague-Dawley rat brain at 10 mg/kg, po after 120 mins; assay type: ADME, organism-based; parameters: dose 10 mg/kg, route oral; settings: read-out: Drug uptake; method in brief: as §2
[11] = Drug uptake in Sprague-Dawley rat brain at 10 mg/kg, po after 60 mins; assay type: ADME, organism-based; parameters: dose 10 mg/kg, route oral; settings: read-out: Drug uptake; method in brief: as §2
[12] = Drug uptake in Sprague-Dawley rat brain at 10 mg/kg, po after 30 mins; assay type: ADME, organism-based; parameters: dose 10 mg/kg, route oral; settings: read-out: Drug uptake; method in brief: as §2
[13] = Plasma concentration in Sprague-Dawley rat at 10 mg/kg, po after 240 mins; assay type: ADME, organism-based; parameters: dose 10 mg/kg, route oral; method in brief: as §2
[14] = Plasma concentration in Sprague-Dawley rat at 10 mg/kg, po after 120 mins; assay type: ADME, organism-based; parameters: dose 10 mg/kg, route oral; method in brief: as §2
[15] = Plasma concentration in Sprague-Dawley rat at 10 mg/kg, po after 60 mins; assay type: ADME, organism-based; parameters: dose 10 mg/kg, route oral; method in brief: as §2
[16] = Plasma concentration in Sprague-Dawley rat at 10 mg/kg, po after 30 mins; assay type: ADME, organism-based; parameters: dose 10 mg/kg, route oral; method in brief: as §2
Liver = test: Metabolic stability in human liver S9 fraction assessed as compound remaining after 120 mins; assay type: ADME, subcellular; settings: s9, 2 h
Method in brief: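 Pooled mixed-gender human hepatic S9 at 1 mg/mL. Compound at 10 μM final in 50 mM potassium phosphate pH 7.4 with 3 mM MgCl2 and NADPH regeneration (NADP 1 mM, glucose-6-phosphate 5 mM, G6PDH 1 unit/mL). Triplicates incubated 0, 15, 30, 60, 120 min, stopped with 3 vol acetonitrile, LC-MS/MS against matrix standard curves; percent remaining at 120 min.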

Plasma = test: Metabolic stability in human plasma assessed as compound remaining after 60 mins; assay type: ADME, cell-free; settings: 1 h
Method in brief: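 Pooled mixed-gender human plasma, 1 mL per sample at 37 °C. Compound at 10 μM final, sampled at 0, 30 and 60 min after 5 min preincubation. Reaction stopped with acetonitrile, LC-MS/MS quantitation; percent remaining at 60 min.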

Cannabinoid receptor 2, sequence (P34972 whole entry): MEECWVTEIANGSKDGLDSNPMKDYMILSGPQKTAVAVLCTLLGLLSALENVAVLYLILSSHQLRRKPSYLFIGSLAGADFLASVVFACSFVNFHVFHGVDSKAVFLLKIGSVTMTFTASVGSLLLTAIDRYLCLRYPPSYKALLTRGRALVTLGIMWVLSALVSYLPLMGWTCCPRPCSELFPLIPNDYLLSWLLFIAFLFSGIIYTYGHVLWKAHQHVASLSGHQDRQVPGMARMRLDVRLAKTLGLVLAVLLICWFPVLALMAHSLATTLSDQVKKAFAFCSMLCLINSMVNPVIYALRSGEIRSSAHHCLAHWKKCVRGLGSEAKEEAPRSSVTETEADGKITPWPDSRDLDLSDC
T1 sequence (P21554 whole entry): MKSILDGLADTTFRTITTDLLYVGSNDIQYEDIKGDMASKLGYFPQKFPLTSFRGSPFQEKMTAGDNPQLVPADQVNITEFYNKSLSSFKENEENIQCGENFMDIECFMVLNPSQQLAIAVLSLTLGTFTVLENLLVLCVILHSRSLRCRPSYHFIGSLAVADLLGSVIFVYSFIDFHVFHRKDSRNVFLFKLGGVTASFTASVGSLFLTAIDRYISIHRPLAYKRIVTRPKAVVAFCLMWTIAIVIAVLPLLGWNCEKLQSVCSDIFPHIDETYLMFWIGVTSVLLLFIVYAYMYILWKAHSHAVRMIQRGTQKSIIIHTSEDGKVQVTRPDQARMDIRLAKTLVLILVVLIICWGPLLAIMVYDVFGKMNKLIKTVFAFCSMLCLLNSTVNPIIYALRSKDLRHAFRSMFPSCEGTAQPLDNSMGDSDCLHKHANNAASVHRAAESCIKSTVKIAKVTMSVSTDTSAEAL

| Compound | Ki (Cannabinoid receptor 2) | Ki (Cannabinoid receptor 1 [1]) | Ke (Cannabinoid receptor 1 [2]) | Ratio Ki (CHO-K1) | also measured |
| --- | --- | --- | --- | --- | --- |
| CCCCNC(=O)NC1(c2ccccc2)CCN(c2ncnc3c2nc(-c2ccccc2Cl)n3-c2ccc(Cl)cc2)CC1 | > 20000 nM | 269 nM | – | – | – |
| CCCNC(=O)NC1(c2ccccc2)CCN(c2ncnc3c2nc(-c2ccccc2Cl)n3-c2ccc(Cl)cc2)CC1 | 7780 nM | 220 nM | 99 nM | 35 | – |
| CCCCNC(=O)N1CCC(Nc2ncnc3c2nc(-c2ccccc2Cl)n3-c2ccc(Cl)cc2)CC1 | > 20000 nM | 3340 nM | 71 nM | – | – |
| Cc1c(C(=O)N2CCC(C(N)=O)(c3ccccc3)CC2)nn(-c2ccc(Cl)cc2Cl)c1-c1ccc(Cl)cc1 | – | – | 0.45 nM | 1600 | permeability (MDCK): 8% |
| CCNC(=O)N1CCC[C@@H](Nc2ncnc3c2nc(-c2ccccc2Cl)n3-c2ccc(Cl)cc2)C1 | – | – | 1500 nM | – | – |
| NC1(c2ccccc2)CCN(c2ncnc3c2nc(-c2ccccc2Cl)n3-c2ccc(Cl)cc2)CC1 | 1660 nM | 11 nM | – | 151 | permeability (MDCK): < 1% |
| O=C(NC1CCN(c2ncnc3c2nc(-c2ccccc2Cl)n3-c2ccc(Cl)cc2)CC1)c1ccccc1 | – | – | 0.7 nM | – | – |
| O=S(=O)(NC1CCN(c2ncnc3c2nc(-c2ccccc2Cl)n3-c2ccc(Cl)cc2)CC1)c1ccccc1 | 5860 nM | 1.2 nM | 0.3 nM | 4890 | – |
| CC(C)NC(=O)NC1(c2ccccc2)CCN(c2ncnc3c2nc(-c2ccccc2Cl)n3-c2ccc(Cl)cc2)CC1 | 8950 nM | 337 nM | 46 nM | 27 | – |
| CS(=O)(=O)NC1(c2ccccc2)CCN(c2ncnc3c2nc(-c2ccccc2Cl)n3-c2ccc(Cl)cc2)CC1 | – | – | 2.9 nM | 153 | BPR (Nucleic Acid [3]): 0.1; BPR (Nucleic Acid [4]): 0.11; BPR (Nucleic Acid [5]): 0.1; BPR (Nucleic Acid [6]): 0.08; BPR (Nucleic Acid [7]): 0.05; concentration at 8 h [8]: 89 ng/mL; concentration at 4 h [9]: 184 ng/mL; concentration at 2 h [10]: 122 ng/mL; concentration at 1 h [11]: 58 ng/mL; concentration at 0.5 h [12]: 38 ng/mL; concentration at 4 h [13]: 1650 ng/mL; concentration at 2 h [14]: 1190 ng/mL; concentration at 1 h [15]: 767 ng/mL; concentration at 0.5 h [16]: 752 ng/mL; Stability (Liver): > 90%; Stability (Plasma): > 90%; permeability (MDCK): < 1% |
| CC(C)(C)OC(=O)NC1CCN(c2ncnc3c2nc(-c2ccccc2Cl)n3-c2ccc(Cl)cc2)CC1 | 1710 nM | 1.5 nM | 11 nM | 1140 | – |
| CC(C)(C)NC(=O)NC1(c2ccccc2)CCN(c2ncnc3c2nc(-c2ccccc2Cl)n3-c2ccc(Cl)cc2)CC1 | 20000 nM | 25.5 nM | – | 784 | Stability (Liver): 43%; Stability (Plasma): > 90%; permeability (MDCK): < 1% |
| CS(=O)(=O)NC1CCN(c2ncnc3c2nc(-c2ccccc2Cl)n3-c2ccc(Cl)cc2)CC1 | 1070 nM | 29 nM | – | 37 | – |
| CCNC(=O)N1CCC[C@H](Nc2ncnc3c2nc(-c2ccccc2Cl)n3-c2ccc(Cl)cc2)C1 | – | – | 1150 nM | – | – |
| CCCNC(=O)NC1CCN(c2ncnc3c2nc(-c2ccccc2Cl)n3-c2ccc(Cl)cc2)CC1 | 153 nM | 28 nM | – | 5 | – |
| CC(C)NC(=O)NC1CCN(c2ncnc3c2nc(-c2ccccc2Cl)n3-c2ccc(Cl)cc2)CC1 | 2450 nM | 14 nM | – | 175 | – |
| CC(C)(C)OC(=O)N1CCC(Nc2ncnc3c2nc(-c2ccccc2Cl)n3-c2ccc(Cl)cc2)CC1 | 14000 nM | 24 nM | 92 nM | 568 | – |
| CCNC(=O)NC1(c2ccccc2)CCN(c2ncnc3c2nc(-c2ccccc2Cl)n3-c2ccc(Cl)cc2)CC1 | 4640 nM | 195 nM | – | 24 | – |
| O=C(NC1CCN(c2ncnc3c2nc(-c2ccccc2Cl)n3-c2ccc(Cl)cc2)CC1)C(F)(F)F | – | – | 3.2 nM | – | – |
| CCCCNC(=O)NC1CCN(c2ncnc3c2nc(-c2ccccc2Cl)n3-c2ccc(Cl)cc2)CC1 | 1550 nM | 25 nM | – | 62 | – |
| CCNC1(C(N)=O)CCN(c2ncnc3c2nc(-c2ccccc2Cl)n3-c2ccc(Cl)cc2)CC1 [OTENABANT] | – | – | – | – | permeability (MDCK): 40% |
| CC(C)(C)OC(=O)NC1(c2ccccc2)CCN(c2ncnc3c2nc(-c2ccccc2Cl)n3-c2ccc(Cl)cc2)CC1 | 13900 nM | 7.1 nM | – | 1960 | permeability (MDCK): < 1% |
| CS(=O)(=O)N1CCC[C@@H](Nc2ncnc3c2nc(-c2ccccc2Cl)n3-c2ccc(Cl)cc2)C1 | – | – | 346 nM | – | – |
| CC(=O)N1CCC[C@@H](Nc2ncnc3c2nc(-c2ccccc2Cl)n3-c2ccc(Cl)cc2)C1 | – | – | 920 nM | – | – |
| NC(=O)C1(c2ccccc2)CCN(c2ncnc3c2nc(-c2ccccc2Cl)n3-c2ccc(Cl)cc2)CC1 | 5510 nM | 1.79 nM | 9 nM | 3080 | Stability (Liver): > 90%; Stability (Plasma): > 90%; permeability (MDCK): 6% |
| CC(=O)N1CCC[C@H](Nc2ncnc3c2nc(-c2ccccc2Cl)n3-c2ccc(Cl)cc2)C1 | – | – | 4450 nM | – | – |
| CS(=O)(=O)N1CCC[C@H](Nc2ncnc3c2nc(-c2ccccc2Cl)n3-c2ccc(Cl)cc2)C1 | – | – | 6040 nM | – | – |
